Experimental data taken from ChEMBL document CHEMBL3616400, “Design, Synthesis, and Evaluation of Triazole Derivatives That Induce Nrf2 Dependent Gene Products and Inhibit the Keap1-Nrf2 Protein-Protein Interaction” (J Med Chem, 2015).
Calls of active or inactive are those of the source. The calls are words filed in the database; no cut-off is given here.

Legend:
[1] = target: T1, Keap1/Nrf2 (Homo sapiens) (UniProt Q16236+Q14145); test: Inhibition of mCherry labeled Keap1 interaction to ETGE motif from Nrf2 in human HEK293 cells at 10 uM by FRET based assay; type: cell-based
T1 sequence (Q14145 whole entry, looked up): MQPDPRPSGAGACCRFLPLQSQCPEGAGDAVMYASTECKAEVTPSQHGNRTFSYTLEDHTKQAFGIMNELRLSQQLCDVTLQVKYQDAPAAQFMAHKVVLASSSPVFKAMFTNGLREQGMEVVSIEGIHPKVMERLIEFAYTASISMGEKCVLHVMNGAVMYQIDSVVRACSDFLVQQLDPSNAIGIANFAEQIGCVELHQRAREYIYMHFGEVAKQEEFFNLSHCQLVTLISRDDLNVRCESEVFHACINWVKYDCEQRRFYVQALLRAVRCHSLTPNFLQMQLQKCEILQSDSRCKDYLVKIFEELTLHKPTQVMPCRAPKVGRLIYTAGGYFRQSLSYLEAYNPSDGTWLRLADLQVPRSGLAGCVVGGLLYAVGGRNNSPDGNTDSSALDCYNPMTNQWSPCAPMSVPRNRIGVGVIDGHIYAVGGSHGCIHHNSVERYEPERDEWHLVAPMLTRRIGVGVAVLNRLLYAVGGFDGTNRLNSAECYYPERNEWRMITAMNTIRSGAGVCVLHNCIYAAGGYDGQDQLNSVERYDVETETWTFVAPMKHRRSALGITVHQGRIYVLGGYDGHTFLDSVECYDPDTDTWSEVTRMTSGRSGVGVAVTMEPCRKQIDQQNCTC
T1 sequence (Q16236 whole entry, looked up): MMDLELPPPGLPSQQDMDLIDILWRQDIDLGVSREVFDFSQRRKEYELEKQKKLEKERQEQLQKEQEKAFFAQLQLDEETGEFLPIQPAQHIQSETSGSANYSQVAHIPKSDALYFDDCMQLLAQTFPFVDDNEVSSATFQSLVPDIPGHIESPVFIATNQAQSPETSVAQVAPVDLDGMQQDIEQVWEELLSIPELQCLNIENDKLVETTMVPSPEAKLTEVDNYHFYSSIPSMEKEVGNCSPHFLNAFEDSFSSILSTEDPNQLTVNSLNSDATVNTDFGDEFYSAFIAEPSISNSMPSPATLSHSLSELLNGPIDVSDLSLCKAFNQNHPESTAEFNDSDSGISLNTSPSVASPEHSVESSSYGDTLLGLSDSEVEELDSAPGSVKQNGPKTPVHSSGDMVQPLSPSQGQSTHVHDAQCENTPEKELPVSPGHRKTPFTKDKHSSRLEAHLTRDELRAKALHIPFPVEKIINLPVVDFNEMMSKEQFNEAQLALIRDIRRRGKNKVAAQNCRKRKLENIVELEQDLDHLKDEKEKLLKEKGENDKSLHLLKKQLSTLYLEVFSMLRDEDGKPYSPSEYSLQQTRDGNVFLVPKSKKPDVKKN
Procedure, shortened: (§1)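 HEK293 cells were co-transfected with EGFP-Nrf2 and Keap1-mCherry. Each cell was imaged by FLIM twice: once basal and once 1 h after 10 µM compound. EGFP lifetime and FRET efficiency were calculated in the cytoplasm. High- and low-FRET-efficiency populations were scored to distinguish DLG-dependent binding from ETGE-dependent binding.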

[2] = target: T1, Keap1/Nrf2 (Homo sapiens); test: Inhibition of mCherry labeled Keap1 interaction to DLG motif from Nrf2 in human HEK293 cells at 10 uM by FRET based assay; type: cell-based; procedure, shortened: as §1
[3] = target: T2, Nuclear factor erythroid 2-related factor 2 (Mus musculus) (UniProt Q60795); test: Activation of Nrf2 in mouse Hepa1c1c7 cells assessed as increase of HO-1 expression at 10 uM after 6 hrs by Western blot analysis; type: cell-based
T2 sequence (whole entry): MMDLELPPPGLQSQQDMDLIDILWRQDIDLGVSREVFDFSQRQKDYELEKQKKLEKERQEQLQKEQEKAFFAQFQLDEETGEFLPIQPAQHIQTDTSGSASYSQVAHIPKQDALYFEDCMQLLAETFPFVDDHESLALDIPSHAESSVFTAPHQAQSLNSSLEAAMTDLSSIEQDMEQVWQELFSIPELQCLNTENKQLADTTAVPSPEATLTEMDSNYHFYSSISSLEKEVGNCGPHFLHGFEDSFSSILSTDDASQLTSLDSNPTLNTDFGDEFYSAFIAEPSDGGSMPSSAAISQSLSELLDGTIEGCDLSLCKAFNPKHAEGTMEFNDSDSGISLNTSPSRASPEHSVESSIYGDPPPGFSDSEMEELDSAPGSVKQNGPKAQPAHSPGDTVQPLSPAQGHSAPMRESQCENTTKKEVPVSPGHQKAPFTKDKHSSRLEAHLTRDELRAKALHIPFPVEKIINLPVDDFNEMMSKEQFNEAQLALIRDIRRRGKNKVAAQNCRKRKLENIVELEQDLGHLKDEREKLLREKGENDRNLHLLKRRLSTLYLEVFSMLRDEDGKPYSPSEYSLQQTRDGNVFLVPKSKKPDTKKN
Procedure, shortened: (§2)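 Hepa1c1c7 cells incubated with test compounds at 10 µM for various exposure times, up to 24 h. Nrf2, HO-1 and NQO1 protein levels assessed by Western blot.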

Mus musculus [4] = organism: Mus musculus; test: Increase of Nrf2 protein level in mouse Hepa1c1c7 cells at 10 uM after 24 hrs by Western blot analysis; type: functional, cell-based; procedure, shortened: as §2
[5] = Therapeutic index, ratio of GI50 for mouse Hepa1c1c7 cells to CD for activation of Nrf2 in mouse Hepa1c1c7 cells assessed as concentration required to 2 fold induction of NQO1 production; type: cell-based; details: read-out: TI
[6] = target: T2, Nuclear factor erythroid 2-related factor 2 (Mus musculus); test: Activation of Nrf2 in mouse Hepa1c1c7 cells assessed as increase of NQO1 expression at 10 uM measured before 24 hrs by Western blot analysis; type: cell-based; procedure, shortened: as §2
Mus musculus [7] = organism: Mus musculus; test: Increase of Nrf2 protein level in mouse Hepa1c1c7 cells at 10 uM by Western blot analysis; type: functional, cell-based; details: TDE = time-dependent effect; procedure, shortened: as §2
[8] = target: T2, Nuclear factor erythroid 2-related factor 2 (Mus musculus); test: Activation of Nrf2 in mouse Hepa1c1c7 cells assessed as concentration required to 2 fold induction of NQO1 production after 24 hrs by MTT colorimetric assay; type: cell-based
Procedure, shortened: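 Hepa1c1c7 mouse hepatoma cells exposed to a concentration range for 24 h. NQO1 enzymatic activity measured by colorimetric induction assay. Value reported as CD, the concentration giving a two-fold increase in NQO1 activity.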

Keap1/Nrf2 [9] = target: T3, Keap1/Nrf2 (Homo sapiens, UniProt Q14145); test: Inhibition of kelch domain of Keap1 (unknown origin) interaction to high affinity ETGE motif from Nrf2 by fluorescence polarization assay; type: protein assay
T3 sequence (Q16236 whole entry, the tested form may be a part): as the sequence (Q16236 whole entry, looked up) above
T3 sequence (Q14145 whole entry, the tested form may be a part): as the sequence (Q14145 whole entry, looked up) above
Procedure, shortened: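 Competitive fluorescence polarization, dose-response format. Keap1 Kelch domain with fluorescein-labelled Nrf2 ETGE peptide FITC-β-DEETGEF-OH. EC50 derived from dose-response curves.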

[10] = target: T2, Nuclear factor erythroid 2-related factor 2 (Mus musculus); test: Activation of Nrf2 in mouse Hepa1c1c7 cells assessed as induction of NQO1 production at 10 uM after 24 hrs by MTT colorimetric assay relative to control; type: cell-based
Procedure, shortened: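 Hepa1c1c7 mouse hepatoma cells treated at a fixed 10 µM for 24 h. NQO1 enzyme activity read by colorimetric induction assay and expressed as fold induction over control.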

[11] = target: T1, Keap1/Nrf2 (Homo sapiens); test: Inhibition of kelch domain of Keap1 (unknown origin) interaction to high affinity ETGE motif from Nrf2 unknown origin) at 100 uM by fluorescence polarization assay; type: protein assay
Procedure, shortened: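 Fluorescence polarization competition. Keap1 Kelch domain with fluorescein-labelled ETGE peptide FITC-β-DEETGEF-OH (β = β-alanine). Displacement measured with a fixed 100 µM inhibitor; percent inhibition reported.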

Mus musculus [12] = organism: Mus musculus; test: Increase of Nrf2 protein level in mouse Hepa1c1c7 cells at 10 uM after 3 to 6 hrs by Western blot analysis; type: functional, cell-based; procedure, shortened: as §2
[13] = target: T1, Keap1/Nrf2 (Homo sapiens); test: Inhibition of kelch domain of Keap1 (unknown origin) interaction to high affinity ETGE motif from Nrf2 unknown origin) in presence of 0 to 1 % v/v Triton X100 by fluorescence polarization assay; type: protein assay
[14] = target: Kelch-like ECH-associated protein 1 (Homo sapiens) (UniProt Q14145); test: Binding affinity to kelch domain of Keap1 (unknown origin) using high affinity ETGE motif from Nrf2 unknown origin) at 200 uM by fluorescence polarization assay
Sequence of Kelch-like ECH-associated protein 1 (Homo sapiens) (Q14145 whole entry, the tested form may be a part): as the sequence (Q14145 whole entry, looked up) above

[15] = Cytotoxicity against mouse Hepa1c1c7 cells assessed as cell viability at 200 uM after 24 to 48 hrs by SRB assay; type: cell-based; details: read-out: Activity
Procedure, shortened: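 Hepa1c1c7 cells exposed to compounds at up to 200 µM for 24 and 48 h. Viability determined by sulforhodamine B assay.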

Keap1/Nrf2 [16] = target: T3, Keap1/Nrf2; test: Inhibition of Keap1 (unknown origin) interaction to Nrf2; type: protein assay

Molecule	inhibition [1]	inhibition [2]	Activity [3]	Activity (Mus musculus [4])	selectivity ratio [5]	Activity [6]	Activity (Mus musculus [7])	CD [8] [µM]	EC50 (Keap1/Nrf2 [9]) [µM]	fold change (FC) [10]	inhibition [11] [%]	Activity (Mus musculus [12])	inhibition [13]	Activity [14]	viability at 200 µM [15] [%]	EC50 (Keap1/Nrf2 [16]) [µM]
C[S+]([O-])CCCCN=C=S (stereo not given) [SULFORAPHANE]	inactive	Active	Active	Active	250	inactive	tde	0.3	–	–	–	–	–	–	–	–
Cc1cccc(-n2cc(-c3cccc([N+](=O)[O-])c3)nn2)c1	–	–	Active	Active	–	inactive	tde	1.3	10	2.2	68.9	–	–	–	–	–
CC(C)(C)c1cccc(-n2cc(-c3cccc([N+](=O)[O-])c3)nn2)c1	–	–	–	inactive	–	–	–	> 10	37.8	1.93	69.8	–	–	–	–	–
O=[N+]([O-])c1cccc(-c2cn(-c3cccc(I)c3)nn2)c1	inactive	Active	Active	Active	> 1000	inactive	tde	0.6	7.1	4	67.2	Active	Active	Active	100	–
Ac-WRQDIDL-OH	–	–	–	–	–	–	–	–	–	–	–	–	–	–	–	17.1
O=[N+]([O-])c1cccc(-c2cn(-c3cccc(Br)c3)nn2)c1	–	–	–	–	–	–	–	1.2	24.5	2.94	68.2	–	–	–	–	–
O=[N+]([O-])c1cccc(-c2cn(-c3ccccc3)nn2)c1	–	–	–	–	–	–	–	> 10	20.6	1.95	66.9	–	–	–	–	–
